Columns and labels:
[1] = molecular target: Epidermal growth factor receptor (Homo sapiens, UniProt P00533); assay: Inhibition of EGFR in shed membrane vesicles of human A431 cells using poly-Glu-Tyr as substrate after 30 mins by ELISA; type: cell membranes, A-431
A549 = assay: Antiproliferative activity against human A549 cells after 72 hrs by MTT assay; type: functional, cell-based; conditions: A549, 72 h
A-431 = assay: Antiproliferative activity against human A431 cells after 72 hrs by MTT assay; type: functional, cell-based; conditions: A-431, 72 h
Outline: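 A431 cells seeded in 96-well plates and held 24 h at 37 °C before exposure, with cell numbers set so controls stay in exponential growth. Compounds at final 100.0, 10.0, 1.0 and 0.1 μM for 72 h. MTT (5 mg/ml in PBS) added for 4 h, formazan pelleted and dissolved in DMSO, OD 570 nm. Three experiments in triplicate; IC50 from inhibition ratios.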

Chain of Epidermal growth factor receptor (P00533 whole entry): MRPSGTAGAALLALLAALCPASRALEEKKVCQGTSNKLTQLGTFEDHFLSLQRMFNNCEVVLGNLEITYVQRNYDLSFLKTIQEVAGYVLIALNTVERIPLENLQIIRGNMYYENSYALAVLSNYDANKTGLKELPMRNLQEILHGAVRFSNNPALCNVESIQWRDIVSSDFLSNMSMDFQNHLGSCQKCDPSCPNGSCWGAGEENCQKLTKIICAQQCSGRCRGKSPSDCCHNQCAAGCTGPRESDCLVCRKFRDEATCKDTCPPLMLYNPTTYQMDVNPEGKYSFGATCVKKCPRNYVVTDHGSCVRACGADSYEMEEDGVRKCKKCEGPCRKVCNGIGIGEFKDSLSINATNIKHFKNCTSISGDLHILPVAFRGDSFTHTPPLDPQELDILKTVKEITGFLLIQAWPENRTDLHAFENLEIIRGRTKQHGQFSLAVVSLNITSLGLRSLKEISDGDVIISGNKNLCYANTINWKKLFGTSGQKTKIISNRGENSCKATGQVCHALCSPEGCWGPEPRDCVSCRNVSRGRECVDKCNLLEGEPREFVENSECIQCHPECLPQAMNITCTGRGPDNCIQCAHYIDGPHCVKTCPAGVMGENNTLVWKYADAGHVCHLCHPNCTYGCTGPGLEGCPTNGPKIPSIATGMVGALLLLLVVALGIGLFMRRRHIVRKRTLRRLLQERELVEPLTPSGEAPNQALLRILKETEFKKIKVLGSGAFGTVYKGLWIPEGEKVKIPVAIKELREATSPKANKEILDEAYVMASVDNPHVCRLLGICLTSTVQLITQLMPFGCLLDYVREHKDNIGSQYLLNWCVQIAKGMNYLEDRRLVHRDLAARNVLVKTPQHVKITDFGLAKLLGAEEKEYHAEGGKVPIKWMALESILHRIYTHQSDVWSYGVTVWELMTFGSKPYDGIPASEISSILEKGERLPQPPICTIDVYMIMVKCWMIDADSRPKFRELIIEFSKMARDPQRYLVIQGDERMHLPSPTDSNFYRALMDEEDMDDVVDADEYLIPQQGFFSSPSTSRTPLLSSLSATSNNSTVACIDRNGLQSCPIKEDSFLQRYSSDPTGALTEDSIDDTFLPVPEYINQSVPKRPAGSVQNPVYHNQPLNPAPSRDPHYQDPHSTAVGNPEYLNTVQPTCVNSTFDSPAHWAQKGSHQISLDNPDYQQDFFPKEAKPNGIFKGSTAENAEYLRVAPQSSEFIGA

Row | Compound | IC50 [1] [µM] | IC50 (A549) [µM] | IC50 (A-431) [µM]
1 | COc1cc(O)c2c(=O)n(-c3ccccc3)ccc2c1 |  | 27.9 | 
2 | C=CC(=O)Nc1c(OC)cc(OC)c2c(=O)n(-c3cccc(C(=O)N4CCCCC4)c3)ccc12 |  | 14.7 | 
3 | COc1cc(O)c2c(=O)n(-c3cccc(C(N)=O)c3)ccc2c1 |  | 24.8 | 15.2
4 | COc1cc(O)c2c(=O)n(Cc3ccccc3)ccc2c1 |  |  | 8.29
5 | COc1cc(O)c2c(=O)n(-c3cccc(C(=O)N4CCCCC4)c3)ccc2c1NC(=O)Nc1ccc(C(=O)N2CCN(C)CC2)cc1 |  | > 100 | 19.5
6 | C#Cc1cccc(-n2ccc3cc(OC)cc(OC)c3c2=O)c1 | 3.51 | 25.2 | 7.13
7 | COc1cc(OC)c2c(=O)n(-c3ccccc3)ccc2c1 |  | 44.5 | 5.35
8 | COc1cc(O)c2c(=O)n(-c3cccc(C(=O)N4CCCCC4)c3)ccc2c1NC(=O)CCN1CCOCC1 |  | 13.1 | 11.4
9 | COc1cc(O)c2c(c1)CCN(c1cccc(C(=O)N3CCCCC3)c1)C2=O | 1.18 | 13.2 | 5.32
10 | COc1cc(OC)c2c(=O)n(-c3cccc(C(=O)N4CCCCC4)c3)ccc2c1 | 2.12 | 18.6 | 15.3
11 | COc1cc2c(c(OC)c1)C(=O)N(c1cccc(C(=O)N3CCCCC3)c1)CC2 | 1.23 | 23.4 | 10.8
12 | COc1cc(OC)c2c(=O)n(-c3cccc(C(N)=O)c3)ccc2c1 |  | 31.3 | 28.2
13 | COc1cc(OC)c2c(=O)n(-c3cccc(C(F)(F)F)c3)ccc2c1 |  | 23.3 | 14.8

Results, then the compound that gave them:

Row | IC50 [1] [µM] | IC50 (A549) [µM] | IC50 (A-431) [µM] | Compound
14 | 5.49 | 17.8 | 3.95 | COc1cc(OC)c2c(=O)n(-c3ccc(F)c(Cl)c3)ccc2c1
15 | 1.38 | 14.2 | 2.25 | COc1cc(O)c2c(=O)n(-c3cccc(C(=O)N4CCCCC4)c3)ccc2c1
16 |  | 15.2 | 4.17 | COc1cc(OC)c2c(=O)n(-c3cccc(F)c3)ccc2c1
17 |  |  | 3.88 | COc1cc(OC)c2c(=O)n(Cc3ccccc3)ccc2c1
18 |  |  | 3.79 | COc1cc(OC)c2c(=O)n(-c3ccc(F)c(F)c3)ccc2c1
19 | 3.06 | 15.9 | 4.44 | C#Cc1cccc(-n2ccc3cc(OC)cc(O)c3c2=O)c1
20 |  | 14.7 | 5.3 | C=CC(=O)Nc1c(OC)cc(O)c2c(=O)n(-c3cccc(C(=O)N4CCCCC4)c3)ccc12

From ChEMBL document CHEMBL2440093, “Discovery of 2-aryl-8-hydroxy (or methoxy)-isoquinolin-1(2H)-ones as novel EGFR inhibitor by scaffold hopping” (Bioorg Med Chem, 2013)
